We go through 15 compounds from ChEMBL document CHEMBL2412956, “Synthesis and biological activity evaluation of 5-pyrazoline substituted 4-thiazolidinones” (Eur J Med Chem, 2013).

Data set [1] can be described thus: Selectivity index, ratio of CC50 for MDCK cells to EC50 for SARS coronavirus Urbani. Type of data set: toxicity, cell-based. As to conditions: dog, read-out: Ratio CC50/EC50.
A short description of data set [2]: Selectivity index, ratio of CC50 for MDCK cells to EC50 for Influenza B virus (B/Florida/4/2006). It counts as toxicity, cell-based. As to conditions: dog, read-out: Ratio CC50/EC50.
The nature of data set [3]: Selectivity index, ratio of CC50 for MDCK cells to EC50 for Influenza A virus (A/California/07/2009(H1N1)). Type of data set: toxicity, cell-based. To be noted: dog, read-out: Ratio CC50/EC50.
Data set [4] in a line: Antiviral activity against SARS coronavirus Urbani infected in MDCK cells assessed as inhibition of virus-induced cytopathic effect by cell-based neutral red uptake assay. Type of data set: functional. As to conditions: Severe acute respiratory syndrome-related coronavirus. (In general: Protection from cytopathic effect is a common read-out in antiviral testing.)
The subject of another data set is Influenza B virus. The data set is described as follows: Antiviral activity against Influenza B virus (B/Florida/4/2006) infected in MDCK cells assessed as inhibition of virus-induced cytopathic effect by cell-based neutral red uptake assay. To be noted: B/Florida/4/2006, MDCK. Type of data set: functional.
A further data set concerns UO-31. In words: Cytotoxicity against human UO31 cells assessed as cell growth at 10 uM after 48 hrs by SRB assay relative to control. It counts as functional. As to conditions: UO-31, 48 h, read-out: Activity. A digest of the protocol:
(§1)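 Single-dose NCI screen: compound at 10⁻⁵ M added to tumor cell cultures and incubated for 48 h. The SRB protein-binding dye end point was read spectrophotometrically. Results are percent growth of treated cells relative to untreated controls.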

The test system of another data set is MDCK. In words: (§2) Cytotoxicity against MDCK cells. It counts as cell-based, Canis lupus familiaris. As to conditions: dog, mdck. A digest of the protocol: (§3)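 Cytotoxicity was measured in uninfected wells run alongside the antiviral plates, across eight half-log dilutions in MEM. Cells were stained with neutral red, and the extracted dye was read at 540 nm. CC₅₀, the concentration giving 50% cytotoxicity, was obtained by regression, and values are reported in μM.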

The test system of data set [5] is Influenza A virus. In words: Antiviral activity against Influenza A virus (A/duck/Minnesota/1525/1981(H5N1)) infected in MDCK cells assessed as inhibition of virus-induced cytopathic effect by cell-based neutral red uptake assay. Type of data set: functional, organism-based.
In data set [6] the test system is Influenza A virus. The data set is described as follows: Antiviral activity against Influenza A virus (A/Perth/16/2009(H3N2)) infected in MDCK cells assessed as inhibition of virus-induced cytopathic effect by cell-based neutral red uptake assay. It counts as functional, organism-based.
The subject of data set [7] is Influenza A virus. In words: Antiviral activity against Influenza A virus (A/California/07/2009(H1N1)) infected in MDCK cells assessed as inhibition of virus-induced cytopathic effect by cell-based neutral red uptake assay. Type of data set: functional, organism-based.
The subject of a further data set is HOP-92. The data set is described as follows: Cytotoxicity against human HOP92 cells assessed as cell growth at 10 uM after 48 hrs by SRB assay relative to control. Type of data set: functional. To be noted: HOP-92, 48 h, read-out: Activity. An outline of the steps:
(§4)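 This was the NCI primary screen, with compound added once at 10⁻⁵ M and cultures incubated for 48 h. The endpoint was sulforhodamine B protein staining. Results are expressed as percent growth of treated cells relative to untreated control cells.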
For orientation: The SRB assay estimates cell density from bound dye.

Data set [8] can be described thus: Selectivity index, ratio of CC50 for MDCK cells to EC50 for Influenza A virus (A/Perth/16/2009(H3N2)). Type of data set: toxicity, cell-based. To be noted: dog, read-out: Ratio CC50/EC50.
Data set [9] can be described thus: Selectivity index, ratio of CC50 for MDCK cells to EC50 for Influenza A virus (A/duck/Minnesota/1525/1981(H5N1)). To be noted: dog, read-out: Ratio CC50/EC50. Type of data set: toxicity, cell-based.
A further data set relates to K562. The data set is described as follows: Cytotoxicity against human K562 cells assessed as cell growth at 10 uM after 48 hrs by SRB assay relative to control. It counts as functional. As to conditions: K562, 48 h, read-out: Activity. A digest of the protocol:
as §4

Another data set relates to T47D. In words: Cytotoxicity against human T47D cells assessed as cell growth at 10 uM after 48 hrs by SRB assay relative to control. It counts as functional. To be noted: read-out: Activity. A digest of the protocol:
as §1

Data set [10] concerns Trypanosoma brucei gambiense. In words: Antitrypanosomal activity against bloodstream form of Trypanosoma brucei gambiense Feo assessed as parasite growth inhibition after 72 hrs by resazurin-based fluorescence assay. It counts as functional, organism-based. A digest of the protocol: (§5)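 Bloodstream forms of strain 90-13 or Feo were grown in HMI9 with 10% FCS at 37 °C under 5% CO₂. Log-phase parasites were seeded at 10⁵ cells/ml and exposed for 72 h to 10–0.625 μg/ml drug from DMSO stocks, with DMSO as control. Resazurin was added at 45 μM final, and fluorescence was read 4 h later. IC₅₀ was taken from the dose–response curve as the mean of three independent experiments.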
Background: The colour change of resazurin is a common sign of viable cells or microbes.

A short description of data set [11]: as §2. Type of data set: cell-based, Canis lupus familiaris. To be noted: dog, MDCK cells. A digest of the protocol:
as §3

Data set [12] concerns Trypanosoma brucei brucei. The data set is described as follows: Antitrypanosomal activity against bloodstream form of Trypanosoma brucei brucei 90-13 assessed as parasite growth inhibition after 72 hrs by resazurin-based fluorescence assay. To be noted: 90-13, 72 h. Type of data set: functional, organism-based. An outline of the steps:
as §5

The next data set deals with CCRF-CEM. The data set is described as follows: Cytotoxicity against human CCRF-CEM cells assessed as cell growth at 10 uM after 48 hrs by SRB assay relative to control. To be noted: read-out: Activity. It counts as functional. A digest of the protocol:
as §4

For the next data set, the system named is Trypanosoma cruzi. In words: Antitrypanosomal activity against […] form of Trypanosoma cruzi Y infected in monkey […] cells assessed as parasite growth inhibition after 15 hrs by trypan blue staining-based hemocytometric analysis. Type of data set: functional, organism-based.

As a reminder, the EC50 is the concentration that produces a half-maximal response. What is called CC50 is the concentration giving 50% cytotoxicity. Take `COc1ccc(C2CC(c3ccc4ccccc4c3)=NN2C2SC(=O)N(CN3CCN(Cc4ccccc4)CC3)C2=O)cc1` (configuration not stated): the selectivity ratio in data set [1] turned out to be 1.6; in data set [2] it was 1; in [3], 1.1. For the same compound, the EC50 is 21.5 µM in data set [4]; 57.8 µM in the data set with Influenza B virus; above 24.8 µM in the data set on Influenza A virus [5]; above 6.6 µM with Influenza A virus [6]; 13.7 µM in the data set with Influenza A virus [7]. Besides, the growth at 10 µM in the data set with UO-31 worked out at 74.5%. Moreover, in the data set on MDCK, the CC50 came out at 6.6 µM.

As to `COc1ccc(C2CC(c3ccc4ccccc4c3)=NN2C2SC(=O)N(CN3CCN(C(C)=O)CC3)C2=O)cc1` (configuration not stated), the growth at 10 µM in the data set with UO-31 was determined as 82.2%.

As for `COc1ccc(C2CC(c3ccc4ccccc4c3)=NN2C2SC(=O)N(CN3CCCCC3)C2=O)cc1` (configuration not stated), the growth at 10 µM with HOP-92 came to 69.5%.

In the case of `O=C1NC(=O)C(N2N=C(c3ccc4ccccc4c3)CC2c2ccc(Cl)cc2)S1` (configuration not stated), the selectivity ratio in data set [2] is 1.6; in data set [8], 1; in data set [9], 1.2; in data set [3] it was 1. The EC50 was above 23.2 µM in [4]; 3.08 µM in the data set on Influenza B virus; 5.21 µM in the data set on Influenza A virus [5]; 2.84 µM in the data set on Influenza A virus [6]; 4.27 µM with Influenza A virus [7]. In addition, the growth at 10 µM in the data set on HOP-92 was determined as 74.9%.

In the case of `CC(=O)N1CCN(CN2C(=O)SC(N3N=C(c4ccc5ccccc5c4)CC3c3ccc(Cl)cc3)C2=O)CC1` (configuration not stated), in the data set on K562, the growth at 10 µM was 76.4%.

For `COc1ccc(C2CC(c3ccc4ccccc4c3)=NN2C(=O)/C=C2\SC(=O)NC2=O)cc1` (configuration not stated), the growth at 10 µM in the data set on T47D is 78.7%.

One may read the IC50 as the concentration that inhibits the measured activity by half. Consider `N=C(N)c1ccc(OCCCCCOc2ccc(C(=N)N)cc2)cc1` [PENTAMIDINE], for which the IC50 in data set [10] stood at 0.0053 µM.

In data set [11], `NC(=O)c1ncn([C@@H]2O[C@H](CO)[C@@H](O)[C@H]2O)n1` [RIBAVIRIN] registered a CC50 above 324 µM. Further, the EC50 in the data set with Influenza A virus [5] is 18.4 µM; with Influenza A virus [6], 18.4 µM; with Influenza A virus [7] it was 23.8 µM.

For the compound `COc1ccc(NC(=O)CN2C(=O)SC(N3N=C(c4ccc5ccccc5c4)CC3c3ccc(Cl)cc3)C2=O)cc1` (configuration not stated), the selectivity ratio stood at 1.4 in data set [2], 1.3 in data set [8], 1.5 in data set [9] and 1.5 in data set [3]. For the same compound, the EC50 is above 342 µM in [4]; 95.7 µM in the data set on Influenza B virus; 179 µM with Influenza A virus [5]; 18.8 µM in the data set on Influenza A virus [6]; 120 µM with Influenza A virus [7]. Moreover, the IC50 in data set [12] stood at 11.3 µM; in [10], 6.1 µM. The CC50 in the data set with MDCK is above 25.6 µM.

Turning to `CCN1CCN(CN2C(=O)SC(N3N=C(c4ccc5ccccc5c4)CC3c3ccc(Cl)cc3)C2=O)CC1` (configuration not stated), the figures for the selectivity ratio in [2], in data set [9] and in [3] were 2.1, 1.4 and 1.1, respectively. The EC50 in [4] was above 16.8 µM; with Influenza B virus it was 4.01 µM; in the data set on Influenza A virus [5] it was 4.38 µM; with Influenza A virus [6] it was above 2.37 µM; in the data set with Influenza A virus [7], 4.01 µM. In the data set on MDCK, it took 2.37 µM to reach half-maximal cytotoxicity (CC50).

Consider `Cc1ccc(NC(=O)CN2C(=O)SC(N3N=C(c4ccc5ccccc5c4)CC3c3ccc(Cl)cc3)C2=O)cc1` (configuration not stated), for which the figures for the selectivity ratio in data set [2], in data set [9] and in [3] were 1.3, 1.1 and 1.3, respectively. The EC50 in [4] is above 351 µM; in the data set on Influenza B virus it was 35.1 µM; in the data set with Influenza A virus [5], 51 µM; with Influenza A virus [6], above 13.3 µM; with Influenza A virus [7], 54.5 µM. Moreover, the values for the IC50 in [12] and in data set [10] were 5.43 µM and 2.53 µM, respectively. This compound also yielded a CC50 with MDCK above 13.3 µM.

In the case of `COc1ccc(NC(=O)CN2C(=O)S/C(=C\C(=O)N3N=C(c4ccc5ccccc5c4)CC3c3ccc(OC)cc3)C2=O)cc1` (configuration not stated), in the data set on CCRF-CEM, the growth at 10 µM amounted to 74.7%.

Turning to `CCC1SC(N/N=C\CSc2ccccc2)=NC1=O` (configuration not stated), the IC50 in the data set on Trypanosoma cruzi turned out to be 0.3 µM.

For `COc1ccc(C2CC(c3ccc4ccccc4c3)=NN2C2SC(=O)NC2=O)cc1` (configuration not stated), the selectivity ratio in data set [2] came out at 1.8; in data set [8] it was 1.4; in data set [9] it was 1.6; in data set [3], 1.1. In addition, the EC50 in data set [4] is above 23.5 µM; in the data set with Influenza B virus it was 4.55 µM; in the data set on Influenza A virus [5], 7.9 µM; in the data set on Influenza A virus [6] it was 4.31 µM; in the data set with Influenza A virus [7] it was 9.82 µM. Besides, the growth at 10 µM with UO-31 turned out to be 77.5%. For the same compound, the IC50 was 13.9 µM in data set [12] and 6.66 µM in [10]. Also, the CC50 in the data set on MDCK came out at 6.23 µM.

`COc1ccc(C2CC(c3ccc4ccccc4c3)=NN2C2SC(=O)N(CC(=O)Nc3ccc(C)cc3)C2=O)cc1` (configuration not stated): the selectivity ratio is 2.1 in data set [2], 1.4 in data set [8], above 16.3 in [9] and 1.6 in data set [3]. The EC50 in data set [4] was above 313 µM; with Influenza B virus, 79.7 µM; in the data set on Influenza A virus [5], 21.8 µM; in the data set on Influenza A virus [6], 53.1 µM; in the data set on Influenza A virus [7], 142 µM. Also, the growth at 10 µM in the data set on UO-31 was 76.6%. In the data set with MDCK, this compound yielded a CC50 above 74.4 µM.
